# RAD54 branch: blocks human RAD54 Holliday junction branch migration; inhibition, % at 10.4 µM; actives 0.14% (n = 360,000); Q92698; FAM/BHQ fluorescence;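 active = mean normalized replicate activity at least 40 and at least half of replicates scoring 40 or more; inconclusive = only one of the two criteria met; inactive = mean below 40 and under half of replicates reaching 40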;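 also: 0% = median of neutral control wells and 100% = median of positive control wells; inhibitors cause a drop in the FAM fluorescence signal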
# GSIS activator: primary screen for activators of insulin secretion dependent on glucose, INS-1E cells, GLuc reporter luminescence. INS-1E GLuc reporter insulin secretion, 2-3 h. activation, % at 16.6 µM. actives 0.61% (n = 370,000);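 active = lowest replicate activation of at least 40%, so every replicate reaches that level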;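 also: 0% = median of neutral control wells and 100% = median of IBMX positive control wells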
# E-sel inducer: induces E-selectin expression in human endothelial cells. HUVEC E-selectin immunofluorescence imaging; normalized: neutral wells 0, TNF-alpha wells 100. activation, % at 7.58 µM. actives 0.37% (n = 260,000). AID 686992;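 active = mean E-selectin-positive cell signal at least 10% of the positive control, reached in at least 60% of replicates, without over 20% cell loss; inconclusive = no rule given, readout overlaps actives, possibly toxicity-flagged; inactive = the rest, including those meeting only one limit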
# Target sequence (P16581 whole entry, looked up): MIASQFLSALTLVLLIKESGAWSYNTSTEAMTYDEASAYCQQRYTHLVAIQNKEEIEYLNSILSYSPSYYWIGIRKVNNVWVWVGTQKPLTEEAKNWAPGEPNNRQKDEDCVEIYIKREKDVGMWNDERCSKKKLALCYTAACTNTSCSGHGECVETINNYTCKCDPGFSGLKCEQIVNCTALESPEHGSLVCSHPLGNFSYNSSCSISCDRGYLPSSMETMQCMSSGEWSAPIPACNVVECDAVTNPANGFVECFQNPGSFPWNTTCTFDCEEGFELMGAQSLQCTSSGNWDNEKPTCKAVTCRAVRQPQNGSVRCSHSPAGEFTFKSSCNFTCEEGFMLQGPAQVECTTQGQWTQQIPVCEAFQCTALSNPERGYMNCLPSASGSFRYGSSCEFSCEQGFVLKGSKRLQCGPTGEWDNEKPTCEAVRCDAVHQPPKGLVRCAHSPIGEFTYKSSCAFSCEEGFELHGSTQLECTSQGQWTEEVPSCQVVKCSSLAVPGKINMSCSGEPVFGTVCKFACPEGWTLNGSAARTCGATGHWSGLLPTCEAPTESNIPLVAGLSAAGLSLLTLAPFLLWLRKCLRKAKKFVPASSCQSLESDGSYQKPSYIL
#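 Assay system: HUVEC, human umbilical vein endothelial cells / Amount: 3,000 HUVEC/well / Controls: TNF-alpha positive control, DMSO neutral control / Compound dosing: single concentration / Medium: EGM-2 over gelatin coat / Evaluation: percent E-selectin-positive cells / Signal: immunofluorescence imaging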
# rRNA inh HTS: inhibitors of bacterial rRNA selective over humanized ribosomes; GFP signal change (wild-type ribosome), % (concentration not given with the values); actives 1.6% (n = 350,000); E. coli WT GFP vs humanized-ribosome RFP mutants, fluorescence, 24 h; active compounds read low; DMSO median 0, no signal -100;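 active = significant combined selectivity score with lowered wild-type GFP, culture density cut under 30%, mutant RFP and density less affected; inactive = any of these conditions unmet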
# RAD52 inh: blocks human RAD52 DNA annealing; P43351; recombinant RAD52 DNA annealing, FRET fluorescence; inhibition, % at 18.7 µM; actives 0.46% (n = 360,000); AID 651710;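 active = every replicate showing at least 50% inhibition; inconclusive = mean inhibition at least 50% but not in every replicate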
# AF4-AF9 inh: inhibitors of human MLL-AF4/AF9 interaction; AlphaScreen, biotin-AF4 peptide binding to FLAG-AF9; inhibition, % at 10 µM; actives 0.47% (n = 350,000); AID 651704;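 active = every replicate reaching a set inhibition limit, whatever the replicate mean, cut at about 25% in these data; inconclusive = mean inhibition reaches that limit but some replicates miss it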;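 also: 0% = plate neutral control median and 100% = total signal loss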
# An asterisk follows results filed as active; u = inconclusive; x = no result given. Sampled rows, rich in hits. Any-hit rate of the full collection: about 2.6%.
SMILES,RAD54 branch,GSIS activator,E-sel inducer,rRNA inh HTS,RAD52 inh,AF4-AF9 inh
COc1ccc(C=NNC(=O)c2ccccc2NS(=O)(=O)c2cccs2)cc1O,-2,2,4,-26*,-8,1
O=C(O)c1csc(N/N=C/c2ccc(Br)cc2)n1,x,-14,6,-28*,-27,0
C[C@@H]1CN([C@H](C)CO)C(=O)c2cc(NC(=O)Nc3cccc4ccccc34)ccc2O[C@H]1CN(C)Cc1ccc(C(=O)O)cc1,14,-6,-6,1,-10,0
COc1ccc2c3c([nH]c2c1)[C@H](CO)N(C(=O)C1CCCC1)CC31CN(C(=O)NC(C)C)C1,x,4,0,-1,-4,-2
Cc1cc(-c2onc3ccc(Cl)cc23)ccc1O,-8,-4,x,-31*,-268,2
CSCCC(=O)Nc1nc(-c2ccccn2)cs1,x,3,x,-29*,-23,0
C=CCOc1ccc(Br)cc1/C=C1\NC(=S)N(C(C)=O)C1=O,-8,-34,0,-32*,-30,-1
Cc1noc(C)c1S(=O)(=O)Nc1ccc2c(c1)C(=O)N([C@H](C)CO)C[C@H](C)[C@@H](CN(C)S(C)(=O)=O)OCCCC[C@H](C)O2,20,5,0,0,4,-3
Cc1noc(C)c1NC(=O)N(C)C[C@H]1Oc2c(NC(=O)Nc3ccc(C(F)(F)F)cc3)cccc2C(=O)N([C@@H](C)CO)C[C@@H]1C,-10,-3,0,-2,5,-5
CCCCc1ccc(Nc2nc(CCC)cc(=O)[nH]2)cc1,9,x,x,x,x,x
C[C@H](CO)N1C[C@H](C)[C@H](CN(C)S(C)(=O)=O)Oc2ccc(NC(=O)Nc3cccc4ccccc34)cc2C1=O,-31,12,x,2,-12,4
C[C@@H]1CCCCO[C@@H](CN(C)S(=O)(=O)c2cccs2)[C@@H](C)CN([C@@H](C)CO)C(=O)c2cc(NC(=O)CCCN(C)C)ccc2O1,-6,6,0,0,-9,1
C[C@H](CO)N1C[C@H](C)[C@H](CN(C)Cc2ccc3c(c2)OCO3)OCCCC[C@H](C)Oc2ccc(NC(=O)Nc3ccccc3)cc2C1=O,-4,-13,0,-18,56*,8
C[C@H](CO)N1C[C@H](C)[C@@H](CN(C)Cc2ccccc2F)Oc2ncc(/C=C/c3ccccc3)cc2C1=O,5,-12,0,-35,2,28*
CCOc1ccc(/C=N/Nc2ccccn2)cc1,x,x,31*,3,7,1
C[C@H](CO)N1C[C@H](C)[C@H](CN(C)C(=O)Cc2ccncc2)Oc2cc(C#CC3CCCC3)ccc2S1(=O)=O,-4,-16,-5,2,-16,7
COC(=O)C1=C(C)N(Cc2ccc(C(F)(F)F)cc2)C(=NCc2ccccc2C(F)(F)F)NC1c1ccc(C(F)(F)F)cc1 (centres undefined),x,x,-1,29,20,x
Brc1ccc(-n2cnc(-c3ccccc3)c2)cc1,10,-17,0,-15*,-11,-5
CO[C@@H]1CN(C)C(=O)c2cc(NC(=O)c3cnccn3)ccc2OC[C@H](C)N(C)C[C@@H]1C,6,8,0,3,-6,-2
CC(C)COC(=O)N1C[C@H](O)C[C@H]1C(=O)Nc1ccc(Cl)cc1,-4,120*,0,2,-15,1
CN1CC(=O)N(CC(=O)N2N=C(c3ccc(Cl)cc3)CC2c2ccco2)C1=O (centres undefined),-4,-1,0,10,-21,0
Cc1noc(C)c1NC(=O)Nc1ccc2c(c1)CC(=O)N([C@@H](C)CO)C[C@H](C)[C@@H](CN(C)S(C)(=O)=O)O2,-1,2,-9,6,x,x
Cc1cccnc1NC(=O)c1ccc(S(=O)(=O)N2CCCCC2)cc1,x,41*,0,1,1,-4
Cc1ccc(O)c(NC(=O)CSc2n[nH]c(C)c2[N+](=O)[O-])c1,x,13,x,-25,-18,-1
CCSCC1COC(c2cccn2Cc2ccc(C)cc2)=N1 (centres undefined),-4,x,x,x,x,x
SMILES,RAD54 branch,GSIS activator,E-sel inducer,rRNA inh HTS,RAD52 inh,AF4-AF9 inh
O=C(c1ccc([N+](=O)[O-])cc1)N(Cc1ccccc1)Cc1ccccc1,2,x,-3,-26*,5,1
COc1ccc(NC(=O)CSc2ccccn2)c([N+](=O)[O-])c1,-12,-2,0,-26*,-17,11
O=C(CSc1ccncc1)Nc1ccc2ccccc2c1,x,1,19,-31*,-22,-2
Fc1ccc(NC(=S)Nc2cc(-c3ccccc3)[nH]n2)cc1Cl,-2,-11,30*,-54*,-33,0
Cc1cc(NC(=O)c2cnn3cccnc23)no1,-7,-2,x,10,11,3
O=C(Nc1cc(F)ccc1F)N1C[C@H]2[C@@H](c3ccccc31)[C@H](CO)N2Cc1ccncc1,0,15,0,-3,-14,-1
COc1ccc2c3c(n(C)c2c1)[C@H](CO)N(Cc1ccncc1)CC31CCN(C(=O)C2CCCCC2)CC1,x,13,0,1,-97,31*
CN(CCO)c1ccc(C=NNc2ccc([N+](=O)[O-])cc2S(=O)(=O)Nc2ccccc2C(=O)O)cc1,-5,-14,0,-14*,-44,u
CCNC(=O)C[C@H]1CC[C@@H]2[C@H](COC[C@@H](O)CN2C(=O)C2CCOCC2)O1,11,2,0,0,-56,-1
CCOC(=O)c1ccc(-c2ccc(/C=N/NC(=O)c3cncc(Br)c3)o2)cc1,-11,-2,0,11,-79,-6
COc1ccccc1CNc1cncnc1,1,12,0,-23*,0,-10
CC(C)=C(C)c1cc2nc(NCCCN(C)C)n(C)c(=O)c2s1,7,x,2,1,8,5
CC(C)NC(=S)N/N=C/c1sc(N2CCCCC2)nc1-c1cccs1,-7,12,0,5,-96,-1
CC(=O)Nc1cccc(-n2c(=O)n(Cc3ccccc3)c(=O)c3[nH]cnc32)c1,2,43*,0,6,-21,-2
Cc1cccc(NC(=O)c2ccc(OCc3c(C)noc3C)cc2)c1C,-4,137*,x,9,-4,-1
CCc1cccc(CC)c1NC(=O)CSc1nnc(C2CC2)n1C,-3,45*,x,16,-5,-2

# Source: PubChem BioAssay (Broad Institute)
